Data on one compound can be found in ChEMBL document CHEMBL3390837, “Bridged tetrahydroisoquinolines as selective NADPH oxidase 2 (Nox2) inhibitors” (Medchemcomm, 2013).

The nature of data set [1]: Cytotoxicity against african green monkey COS7 cells expressing human p22phox assessed as cell viability at 25 to 50 uM after 15 mins by luminogenic assay. It is filed as cell-based. Particulars: chlorocebus aethiops, cos-7, 0.25 h. The essentials: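 COS-22 cells plated at 2.5 x 10³ cells/well in OPTIMEM, exposed 15 min to compounds at various concentrations; dead-cell protease release read with luminogenic AAF peptide substrate, signal before and after digitonin used to derive % dead; reported as % live cells (100 − % dead) per well.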

Data set [2] deals with T1, NADPH oxidase 2 (Homo sapiens) (UniProt P04839).
T1 sequence (whole entry): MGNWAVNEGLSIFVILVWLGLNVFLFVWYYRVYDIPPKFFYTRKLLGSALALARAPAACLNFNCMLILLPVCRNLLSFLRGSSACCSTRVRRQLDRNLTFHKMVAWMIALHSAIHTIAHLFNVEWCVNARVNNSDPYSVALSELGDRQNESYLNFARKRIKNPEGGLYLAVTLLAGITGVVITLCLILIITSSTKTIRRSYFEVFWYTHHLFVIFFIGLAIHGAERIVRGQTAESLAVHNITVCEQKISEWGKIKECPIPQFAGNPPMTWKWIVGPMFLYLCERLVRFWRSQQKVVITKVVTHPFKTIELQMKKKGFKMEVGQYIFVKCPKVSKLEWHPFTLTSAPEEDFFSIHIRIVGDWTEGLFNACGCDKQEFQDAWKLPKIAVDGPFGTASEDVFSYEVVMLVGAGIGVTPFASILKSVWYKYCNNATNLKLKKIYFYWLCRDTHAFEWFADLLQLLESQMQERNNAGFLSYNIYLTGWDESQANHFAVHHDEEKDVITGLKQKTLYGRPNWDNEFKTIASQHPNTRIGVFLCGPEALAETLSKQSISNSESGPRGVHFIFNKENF
As to the kind of experiment: Inhibition of full length human NOX2 transfected in COS 22 cells assessed as inhibition of lithium dodecyl sulphate-stimulated ROS generation at 6.3 uM preincubated for 15 mins followed by lithium dodecyl sulphate challenge by cell-free assay in presence of NADPH. The essentials:
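COS-Nox2 lysate (freeze/thaw ×5, needle passage, 1000 × g spin, kept near 0 °C) at 5 × 10⁵ cell equivalents/well in 65 mM sodium phosphate pH 7.0 with 1 mM EGTA, 10 µM FAD, 1 mM MgCl₂, 2 mM NaN₃, 0.2 mM cytochrome c; superoxide from initial 10-min linear rate of SOD-inhibitable cytochrome c reduction at 550 nm (21.1 mM⁻¹ cm⁻¹).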

In data set [3] the target is Xanthine dehydrogenase/oxidase (Bos taurus, UniProt P80457). As to the kind of experiment: Inhibition of bovine milk xanthine oxidase assessed as hypoxanthine-stimulated ROS generation by measuring H2O2 production at 25 to 50 uM by fluorescence assay. Particulars: cattle.
Sequence of Xanthine dehydrogenase/oxidase (P80457 whole entry): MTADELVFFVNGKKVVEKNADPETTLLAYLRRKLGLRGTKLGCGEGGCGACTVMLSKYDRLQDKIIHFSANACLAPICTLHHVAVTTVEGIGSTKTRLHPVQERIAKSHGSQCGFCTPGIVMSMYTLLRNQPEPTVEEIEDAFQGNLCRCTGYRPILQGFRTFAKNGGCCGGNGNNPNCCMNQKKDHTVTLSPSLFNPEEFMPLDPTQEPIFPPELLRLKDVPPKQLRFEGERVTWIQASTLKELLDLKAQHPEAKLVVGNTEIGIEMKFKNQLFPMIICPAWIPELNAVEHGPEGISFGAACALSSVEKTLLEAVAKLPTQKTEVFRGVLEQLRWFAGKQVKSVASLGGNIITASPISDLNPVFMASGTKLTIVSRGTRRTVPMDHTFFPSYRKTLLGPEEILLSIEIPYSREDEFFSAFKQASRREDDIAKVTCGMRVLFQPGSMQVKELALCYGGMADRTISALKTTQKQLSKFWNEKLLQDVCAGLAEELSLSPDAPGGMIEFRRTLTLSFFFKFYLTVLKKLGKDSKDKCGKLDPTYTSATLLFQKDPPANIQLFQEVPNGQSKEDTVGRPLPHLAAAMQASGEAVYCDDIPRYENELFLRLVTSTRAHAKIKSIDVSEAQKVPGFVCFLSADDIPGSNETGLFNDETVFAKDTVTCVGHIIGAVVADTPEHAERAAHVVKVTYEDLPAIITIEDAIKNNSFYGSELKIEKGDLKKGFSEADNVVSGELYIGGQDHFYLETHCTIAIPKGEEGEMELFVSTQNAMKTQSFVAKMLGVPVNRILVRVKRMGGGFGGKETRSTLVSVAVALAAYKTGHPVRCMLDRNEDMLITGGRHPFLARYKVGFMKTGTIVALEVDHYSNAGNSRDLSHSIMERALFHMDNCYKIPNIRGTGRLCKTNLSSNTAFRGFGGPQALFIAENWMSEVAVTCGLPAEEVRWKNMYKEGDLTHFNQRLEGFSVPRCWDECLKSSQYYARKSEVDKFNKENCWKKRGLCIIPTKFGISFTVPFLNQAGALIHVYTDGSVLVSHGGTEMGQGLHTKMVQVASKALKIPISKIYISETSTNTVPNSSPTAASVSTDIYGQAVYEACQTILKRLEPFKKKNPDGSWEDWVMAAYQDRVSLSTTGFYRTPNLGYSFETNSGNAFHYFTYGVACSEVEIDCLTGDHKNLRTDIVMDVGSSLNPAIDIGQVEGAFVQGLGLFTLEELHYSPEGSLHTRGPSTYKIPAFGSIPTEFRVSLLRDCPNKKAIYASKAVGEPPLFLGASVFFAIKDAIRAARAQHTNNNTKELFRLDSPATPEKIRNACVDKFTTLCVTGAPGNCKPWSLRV
The target in a further data set is T2, NADPH oxidase 2 (Homo sapiens, UniProt P04839).
T2 sequence (P04839 whole entry): T1 sequence (whole entry)
Nature of the data set: Inhibition of full length human NOX2 transfected in COS 22 cells assessed as inhibition of Phorbol 12-myristate 13-acetate-stimulated ROS generation by measuring H2O2 production by fluorescence assay in presence of superoxide dismutase. In kind it is cell-based. Particulars: read-out: IC50. The essentials:
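Intact COS-Nox2 cells in Hepes pH 7.4 buffer with 0.1 mM Amplex Red, 0.32 U/ml HRP and 150 U/mL SOD, drug 15 min at 37 °C; started with 5 µM PMA; fluorescence monitored 1 h at 37 °C; rate as RFU/min minus unstimulated cells; % of vehicle control.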

Another data set has as its target T3, NADPH oxidase 4 (Homo sapiens, UniProt Q9NPH5).
T3 sequence (Q9NPH5 whole entry): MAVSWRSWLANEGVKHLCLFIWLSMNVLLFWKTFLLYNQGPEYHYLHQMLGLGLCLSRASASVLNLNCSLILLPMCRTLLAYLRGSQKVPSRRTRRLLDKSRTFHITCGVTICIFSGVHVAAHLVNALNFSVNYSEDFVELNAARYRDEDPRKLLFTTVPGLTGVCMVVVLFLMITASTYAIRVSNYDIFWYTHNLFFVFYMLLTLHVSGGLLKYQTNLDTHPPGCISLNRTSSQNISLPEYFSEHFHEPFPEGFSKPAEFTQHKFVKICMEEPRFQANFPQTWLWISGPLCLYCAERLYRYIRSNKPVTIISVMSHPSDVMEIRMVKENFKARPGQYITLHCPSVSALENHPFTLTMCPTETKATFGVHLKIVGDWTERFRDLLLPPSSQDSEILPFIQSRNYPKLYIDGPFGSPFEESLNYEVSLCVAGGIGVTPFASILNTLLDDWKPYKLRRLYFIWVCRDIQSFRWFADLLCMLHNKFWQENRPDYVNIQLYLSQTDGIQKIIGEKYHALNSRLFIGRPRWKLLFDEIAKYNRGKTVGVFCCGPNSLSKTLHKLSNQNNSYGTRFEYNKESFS
Nature of the data set: Inhibition of full length human NOX4 transfected in COS 22 cells assessed as inhibition of ROS generation by measuring H2O2 production by fluorescence assay. Particulars: read-out: IC50.

The target in another data set is T4, NADPH oxidase 5 (Homo sapiens, UniProt Q96PH1).
T4 sequence (Q96PH1 whole entry): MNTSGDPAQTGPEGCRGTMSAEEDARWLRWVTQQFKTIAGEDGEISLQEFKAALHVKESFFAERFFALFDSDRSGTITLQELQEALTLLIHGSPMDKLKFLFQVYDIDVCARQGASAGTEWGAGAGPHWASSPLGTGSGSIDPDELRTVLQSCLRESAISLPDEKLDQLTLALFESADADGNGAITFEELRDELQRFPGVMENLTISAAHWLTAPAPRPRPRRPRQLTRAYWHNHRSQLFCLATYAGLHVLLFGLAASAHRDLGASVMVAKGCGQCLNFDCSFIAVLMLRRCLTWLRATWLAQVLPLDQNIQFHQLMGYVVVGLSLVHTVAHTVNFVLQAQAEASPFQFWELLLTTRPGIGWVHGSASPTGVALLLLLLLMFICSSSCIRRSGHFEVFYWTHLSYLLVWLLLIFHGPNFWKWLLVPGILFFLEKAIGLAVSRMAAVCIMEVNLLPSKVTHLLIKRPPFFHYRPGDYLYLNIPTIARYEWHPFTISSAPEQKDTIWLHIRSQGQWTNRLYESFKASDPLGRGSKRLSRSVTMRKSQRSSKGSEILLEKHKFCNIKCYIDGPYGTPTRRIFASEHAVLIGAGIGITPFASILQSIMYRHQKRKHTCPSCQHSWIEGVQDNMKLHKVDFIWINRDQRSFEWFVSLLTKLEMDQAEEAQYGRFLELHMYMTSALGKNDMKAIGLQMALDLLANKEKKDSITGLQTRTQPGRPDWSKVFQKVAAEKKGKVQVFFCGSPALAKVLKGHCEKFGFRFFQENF
As to the kind of experiment: Inhibition of full length human NOX5 transfected in HEK cells assessed as inhibition of ionomycin-stimulated ROS generation by chemiluminescence assay. It is filed as cell-based, HEK293. The essentials:
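HEK-Nox5 cells at 5 × 10⁴ cells/well in OPTIMEM, 10 min at 37 °C in PBS with L-012, then stimulated with 1 µM PMA/0.1 µM ionomycin; luminescence over time; SOD 150 U/mL used to confirm superoxide specificity. IC50 by three-parameter fit, Hill slope 1, top/bottom fixed 100/0.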

Activity calls are given as the source filed them. The rule behind the calls is not given here.

By IC50 is commonly meant the concentration needed to halve the response being measured.

Take `C=C(C)C[C@@H]1N[C@H]2CC(C)(C)[C@@H]1c1c(Br)cccc12` (racemic): the Activity entry in data set [1] is reported as “Non-toxic”. In data set [2], the inhibition result is “Active”. The “inhibition (INH)” value in data set [3] is listed as “Not Active”. Besides, the figures for the IC50 on NADPH oxidase 2, at NADPH oxidase 4 and at NADPH oxidase 5 were 40 µM, greater than 100 µM and 20 µM, respectively.
